Experimental data: ChEMBL document CHEMBL1833913, “Structure-activity relationship study of pyridazine derivatives as glutamate transporter EAAT2 activators” (Bioorg Med Chem Lett, 2011)
Active and inactive are the calls of the source. The calls are words filed in the database; no cut-off is given here.

Experiments:
[1] = system: Astrocyte; experiment: Increase of EAAT2 expression in mouse primary astrocytes at 10 uM after 24 hrs by Western blot analysis relative to control; format: functional
Method in brief: (§1)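 PA-EAAT2 cells (primary astrocyte line stably expressing EAAT2 mRNA) were incubated with compound at 10 μM for 4 h or 24 h. Cells were then harvested and EAAT2 protein measured by Western blot. Results are given as fold increase over DMSO control.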

[2] = system: Astrocyte; experiment: Increase of EAAT2 expression in mouse primary astrocytes at 10 uM after 4 hrs by Western blot analysis relative to control; format: functional; method in brief: as §1
[3] = system: Astrocyte; experiment: Increase of EAAT2 expression in mouse primary astrocytes after 24 hrs by Western blot analysis relative to beta-actin protein expression; format: functional, cell-based
Method in brief: (§2)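 PA-EAAT2 cells (primary astrocyte line stably expressing EAAT2 mRNA) were exposed for 24 h to a 6-point series (0.1, 0.3, 1.0, 5.0, 10.0, 30.0 μM). EAAT2 protein was measured by Western blot and normalised separately to β-actin or GAPDH. Fold increase and EC50 were derived from the dose-response. Values are means of four separate experiments.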

[4] = system: Astrocyte; experiment: Increase of EAAT2 expression in mouse primary astrocytes at 1 uM after 24 hrs by Western blot analysis relative to beta-actin protein expression; format: functional; method in brief: as §2
[5] = system: Astrocyte; experiment: Increase of EAAT2 expression in mouse primary astrocytes at 1 uM after 24 hrs by Western blot analysis relative to GAPDH protein expression; format: functional; method in brief: as §2
[6] = system: Astrocyte; experiment: Increase of EAAT2 expression in mouse primary astrocytes at 10 uM after 24 hrs by Western blot analysis relative to beta-actin protein expression; format: functional; method in brief: as §2
[7] = system: Astrocyte; experiment: Increase of EAAT2 expression in mouse primary astrocytes at 10 uM after 24 hrs by Western blot analysis relative to GAPDH protein expression; format: functional; method in brief: as §2
[8] = system: Astrocyte; experiment: Increase of EAAT2 expression in mouse primary astrocytes after 24 hrs by Western blot analysis relative to GAPDH protein expression; format: functional, cell-based; method in brief: as §2
[9] = system: Astrocyte; experiment: Increase of EAAT2 expression in mouse primary astrocytes at <5 uM after 24 hrs by Western blot analysis relative to control; format: functional

Structure (SMILES) | fold change (FC) [1] | fold change (FC) [2] | EC50 [3] [nM] | fold change (FC) [4] | fold change (FC) [5] | fold change (FC) [6] | fold change (FC) [7] | EC50 [8] [nM] | fold change (FC) [9]
c1ccc(CSc2ccc(-c3ccccn3)nn2)cc1 | 3 | 1.3 |  |  |  |  |  |  | 
Clc1ccccc1CCSc1ccc(-c2ccccn2)nn1 | 4.8 | 1.7 | 4700 | 1 | 1 | 4.8 | 4.5 | 5100 | 
Cc1ccccc1CSc1ccc(-c2ccccc2)nn1 | 2 | 1.1 |  |  |  |  |  |  | 
Fc1cccc(Cl)c1CCOc1ccc(-c2ccccn2)nn1 | 3.1 | 2.2 |  |  |  |  |  |  | 
Cc1cccc(C)c1CSc1ccc(-c2ccccn2)nn1 | 6.5 | inactive | 2600 | 2 | 2 | 6.5 | 6.4 | 2400 | >6
Clc1cccc(CSc2ccc(-c3ccccn3)nn2)c1Cl | 2.4 | inactive |  |  |  |  |  |  | 
Fc1cccc(Cl)c1CSc1ccc(-c2cccnc2)nn1 | 2.3 | inactive |  |  |  |  |  |  | 
Cc1ccccc1CSc1ccc(-c2cccnc2)nn1 | inactive | 1.5 |  |  |  |  |  |  | 
Fc1ccc(CSc2ccc(-c3ccccn3)nn2)c(Cl)c1 | 1.7 | 1.6 |  |  |  |  |  |  | 
Clc1cccc(CSc2ccc(-c3ccccn3)nn2)c1 | 4.1 | 2.1 | 1700 | 4 | 4.2 | 4.1 | 3.8 | 500 | 
CCCNC(=O)c1ccc(-c2ccccn2)nn1 | 1.2 | inactive |  |  |  |  |  |  | 
Clc1ccccc1CSc1ccc(-c2ccncc2)nn1 | 1.7 | 1.5 |  |  |  |  |  |  | 
Fc1ccc(CSc2ccc(-c3ccccn3)nn2)c(F)c1 | 3.8 | 2.4 | 2600 | 1 | 1 | 3.8 | 3.7 | 2600 | 
Clc1cccc(Cl)c1CSc1ccc(-c2ccccn2)nn1 | 3.9 | 1.5 | 500 | 3 | 3.5 | 3.9 | 3.5 | 500 | 
Fc1cccc(Cl)c1COc1ccc(-c2ccccn2)nn1 | 2.9 | 1.1 |  |  |  |  |  |  | 
Cc1ccc(CSc2ccc(-c3ccccn3)nn2)cc1 | 2.6 | 2.1 |  |  |  |  |  |  | 
Cc1ccccc1CS(=O)(=O)c1ccc(-c2ccccn2)nn1 | 1.1 | 2.3 |  |  |  |  |  |  | 
Cc1ccc(CSc2ccc(-c3ccncc3)nn2)cc1 | 2.4 | 1.3 |  |  |  |  |  |  | 
Cc1ccccc1COc1ccc(-c2ccccn2)nc1 | inactive | 1.5 |  |  |  |  |  |  | 
Cc1ccc(Sc2ccc(-c3ccccn3)nn2)c(C)c1 | 2.2 | 1.2 |  |  |  |  |  |  | 
c1ccc(-c2ccc(SC3CCCc4ccccc43)nn2)nc1 (stereo not drawn) | 5.3 | inactive | 1900 | 2.4 | 2.8 | 5.3 | 4.5 | 1700 | 
CC(Oc1ccc(-c2ccccn2)nn1)c1c(F)cccc1Cl (stereo not drawn) | 3 | 1.6 |  |  |  |  |  |  | 
O=S(=O)(Cc1ccccc1Cl)c1ccc(-c2ccccn2)nn1 | inactive | 1.6 |  |  |  |  |  |  | 
Cc1cc(C)c(CSc2ccc(-c3ccccn3)nn2)c(C)c1 | 4.7 | 1.7 | 2400 | 1.5 | 1.6 | 4.7 | 4.8 | 2100 | 
Cc1ccc(COc2ccc(-c3ccccn3)nn2)c(C)c1 | 2 | inactive |  |  |  |  |  |  | 
Fc1cccc(Cl)c1CSc1ccc(-c2ccccn2)nn1 | 2 | inactive |  |  |  |  |  |  | 
Fc1ccc(CSc2ccc(-c3ccccn3)nn2)cc1 | 2.6 | 2.5 |  |  |  |  |  |  | 

Structure (SMILES) | fold change (FC) [1] | fold change (FC) [2] | EC50 [3] [nM] | fold change (FC) [4] | fold change (FC) [5] | fold change (FC) [6] | fold change (FC) [7] | EC50 [8] [nM] | fold change (FC) [9]
Cc1ccccc1CNc1ccc(-c2ccccn2)nn1 | 2.6 | 1.7 |  |  |  |  |  |  | 
Clc1ccccc1CSc1ccc(-c2ccccn2)nn1 | 4 | 2.1 | 3300 | 1.1 | 1.6 | 4 | 4.5 | 3200 | 
Cc1ccc(CSc2ccc(-c3ccccn3)nn2)c(C)c1 | 6.4 | 1.9 | 2700 | 2 | 2.2 | 6.4 | 6 | 1800 | >6
Cc1ccccc1CCSc1ccc(-c2ccccn2)nn1 | 2.8 | 1.2 |  |  |  |  |  |  | 
Cc1ccccc1COc1ccc(-c2ccccn2)nn1 | 2.5 | 2 |  |  |  |  |  |  | 
Clc1ccc(Cl)c(CSc2ccc(-c3ccccn3)nn2)c1 | 2.5 | 1.4 |  |  |  |  |  |  | 
Clc1ccc(CSc2ccc(-c3ccccn3)nn2)c(Cl)c1 | inactive | 1.8 |  |  |  |  |  |  | 
O=S(=O)(Cc1c(F)cccc1Cl)c1ccc(-c2ccccn2)nn1 | 2.8 | 1.4 |  |  |  |  |  |  | 
Fc1cc(F)c(CSc2ccc(-c3ccccn3)nn2)c(F)c1 | 2.4 | 1.6 |  |  |  |  |  |  | 
CCSc1ccc(-c2ccccn2)nn1 | 1.9 | 1.6 |  |  |  |  |  |  | 
Cc1cccc(CSc2ccc(-c3ccccn3)nn2)c1 | 2.8 | 2 |  |  |  |  |  |  | 
Cc1ccc(-c2ccc(SCc3c(F)cccc3Cl)nn2)cc1 | 2.3 | 1.2 |  |  |  |  |  |  | 
Fc1ccc(Sc2ccc(-c3ccccn3)nn2)c(Cl)c1 | 2.5 | 1.3 |  |  |  |  |  |  | 
CC(Sc1ccc(-c2ccccn2)nn1)c1c(F)cccc1Cl (stereo not drawn) | 5.5 | 1.7 | 3900 | 1.5 | 1.8 | 5.5 | 5.2 | 2400 | 
Fc1ccc(COc2ccc(-c3ccccn3)nn2)c(F)c1 | 2.3 | inactive |  |  |  |  |  |  | 
Fc1cccc(Cl)c1CSc1ccc(-c2ccncc2)nn1 | 1.9 | inactive |  |  |  |  |  |  | 
c1ccc(CSc2ccc(-c3ccccn3)cc2)cc1 | 1.1 | 1.2 |  |  |  |  |  |  | 
Sc1ccc(-c2ccccn2)nn1 | 2 | inactive |  |  |  |  |  |  | 
Clc1ccccc1CSc1ccc(-c2cccnc2)nn1 | 1.2 | 1.2 |  |  |  |  |  |  | 
Fc1ccccc1CSc1ccc(-c2ccccn2)nn1 | 3.1 | 2.2 |  |  |  |  |  |  | 
Fc1cccc(Cl)c1CCSc1ccc(-c2ccccn2)nn1 | 6.7 | 1.9 | 3300 | 1.2 | 1.2 | 6.7 | 5.3 | 3300 | >6
Cc1ccccc1CNC(=O)c1ccc(-c2ccccn2)nn1 | 1.4 | inactive |  |  |  |  |  |  | 
Cc1cccc(C)c1COc1ccc(-c2ccccn2)nn1 | 3.2 | 2.1 |  |  |  |  |  |  | 
Fc1cccc(F)c1CSc1ccc(-c2ccccn2)nn1 | 2.2 | 2.1 |  |  |  |  |  |  | 
Oc1ccc(-c2ccccn2)nn1 | 1.6 | 1.5 |  |  |  |  |  |  | 
Cc1ccccc1CSc1ccc(-c2ccccn2)cn1 | inactive | 1.3 |  |  |  |  |  |  | 
Cc1ccccc1CSc1ccc(-c2ccccn2)nn1 | 3.5 | 1.7 | 2600 | 1 | 1 | 3.5 | 3.1 | 1800 | 
